One block for each molecule: values may come before it.
Columns and labels:
[1] = Oxidation susceptibility / stability with rat liver microsomes by mass analysis; assay type: in vitro ADME; details: 37 °C
In short: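 Test compound incubated with rat liver microsomes at 37 °C over a time course. Samples analysed by mass spectrometry, with extracted-ion chromatograms monitored for parent and oxidised species. Recovery calculated from the AUC of the extracted ion.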

[2] = values determined in Sprague Dawley rat; cited from earlier work
[3] = Mouse i.v. PK study of 5g; assay type: in vivo, C57Bl6 mice; details: 5g versus 5a
MYC = MYC (Homo sapiens, UniProt P01106); assay: Affinity for MYC; assay type: binding
[4] = system: CEF transfected with ATG-MYC; assay: Focus assay: microtumor formation by ATG-MYC expressing vector in CEF; assay type: cell-based, chicken

Chain of MYC (P01106 whole entry, species assumed): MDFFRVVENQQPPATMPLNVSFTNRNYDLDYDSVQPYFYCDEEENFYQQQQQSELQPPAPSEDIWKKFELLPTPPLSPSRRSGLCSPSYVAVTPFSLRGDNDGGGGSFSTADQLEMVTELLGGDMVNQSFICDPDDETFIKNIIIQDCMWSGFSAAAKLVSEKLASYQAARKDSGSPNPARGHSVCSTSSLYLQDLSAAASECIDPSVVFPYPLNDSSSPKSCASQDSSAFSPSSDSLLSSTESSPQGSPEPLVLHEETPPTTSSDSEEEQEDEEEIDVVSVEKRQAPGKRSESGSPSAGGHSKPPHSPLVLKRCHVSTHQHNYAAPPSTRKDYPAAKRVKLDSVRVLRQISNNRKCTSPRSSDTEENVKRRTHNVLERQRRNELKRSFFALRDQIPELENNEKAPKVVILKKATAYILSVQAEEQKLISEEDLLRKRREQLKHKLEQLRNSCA

fate of nitro group on incubation with rat liver microsomes [1]: readily eliminated
SMILES: NC(=O)c1ccc(-c2cc(-c3ccc([N+](=O)[O-])cc3)nc(-c3ccco3)c2)cc1 [5a]
Half-life [2]: 1.6 h

improvement in exposure (AUC) compared with 5a [3]: 30 fold | ligand efficiency (LE) (MYC): 0.36
SMILES: NC(=O)c1ccc(-c2cc(-c3ccc(-c4nccs4)cc3)nc(-c3ccco3)c2)cc1 [5g]

SMILES: c1coc(-c2cc(-c3nccs3)cc(-c3ccc(-c4nccs4)cc3)n2)c1 [5j]
activity in the CEF assay [4]: not found to have any activity

SMILES: CS(=O)(=O)NC(=O)c1ccc(-c2cc(-c3ccc(C#N)cc3)nc(-c3ccco3)c2)cc1 [5m]
loss of potency compared to 5a ([4]; CEF assay): 10 fold

Source: article PMC6214403 (Bioorganic & medicinal chemistry, 2018)
